Source: ChEMBL document CHEMBL1125540, “Antiviral and antitumor structure-activity relationship studies on tetracyclic eudistomines” (1992)
Converted amounts (≈) assume the structure as drawn.

How the values were obtained:
Assay type in all cases: functional
HeLa [1] = experiment: Evaluation for antiviral activity against Coxsackie virus B4 in HeLa cell cultures (Concentration required to reduce virus-induced cytopathogenicity by 50%); conditions: Homo sapiens
In short: (§1)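 HeLa cultures were infected with respiratory syncytial, vesicular stomatitis, Coxsackie B4 or polio-1 virus. The antiviral end-point is 50% reduction of virus-induced cytopathogenicity. Cytotoxicity is the minimum concentration producing microscopically detectable alteration of normal cell morphology.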

HeLa [2] = experiment: Compound was evaluated for antiviral activity against respiratory syncitial virus (long) in HeLa cell cultures (Concentration required to reduce virus-induced cytopathogenicity by 50%); conditions: Homo sapiens; in short: as §1
HeLa [3] = experiment: Evaluation in HeLa cell cultures for cytotoxicity that is to cause microscopically detectable alteration of normal cell morphology; conditions: Homo sapiens; in short: as §1
[4] = Evaluation for antiviral activity against herpes simplex virus-2(G) in primary rabbit kidney cell cultures(PRK) (Concentration required to reduce virus-induced cytopathogenicity by 50%); conditions: Oryctolagus cuniculus
HeLa [5] = experiment: Evaluation for antiviral activity against vesicular stomatitis virus in HeLa cell cultures (Concentration required to reduce virus-induced cytopathogenicity by 50%); conditions: Homo sapiens; in short: as §1
Vero [6] = experiment: Evaluation for antiviral activity against Coxsackie virus B4 in Vero cell cultures (Concentration required to reduce virus-induced cytopathogenicity by 50%); conditions: Chlorocebus sabaeus
In short: (§2)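 Vero cultures were infected with parainfluenza-3, reovirus-1, Sindbis, Coxsackie B4 or Semliki forest virus. Values are concentrations giving 50% reduction of virus-induced cytopathogenicity, or a microscopically detectable alteration of normal cell morphology for cytotoxicity. Each is the average of two separate experiments.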

HeLa [7] = experiment: Evaluation for antiviral activity against polio virus-1 in HeLa cell cultures (Concentration required to reduce virus-induced cytopathogenicity by 50%); conditions: Homo sapiens; in short: as §1
Vero [8] = experiment: Evaluation in Vero cell cultures for cytotoxicity that is to cause microscopically detectable alteration of normal cell morphology; conditions: Chlorocebus sabaeus; in short: as §2
[9] = Evaluation for antiviral activity against vaccinia virus in primary rabbit kidney cell cultures(PRK) (Concentration required to reduce virus-induced cytopathogenicity by 50%); conditions: Oryctolagus cuniculus
[10] = Evaluation for antiviral activity against herpes simplex virus-1 (McIntyre) in primary rabbit kidney cell cultures(PRK) (Concentration required to reduce virus-induced cytopathogenicity by 50%); conditions: Oryctolagus cuniculus
L1210 = experiment: Inhibitory effect on the proliferation of murine leukemia cells (L1210); conditions: Mus musculus, read-out: ID50 (the source's name)
In short: (§3)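 Proliferation assay in murine leukemia L1210, human T-lymphoblast Molt-4F and human T-lymphocyte MT-4 cells. ID50 is the dose inhibiting tumor cell proliferation by 50%, expressed in μg/mL.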

MT4 = experiment: Inhibitory effect on the proliferation of human T-lymphocyte (MT-4); conditions: read-out: ID50 (the source's name); in short: as §3
[11] = Evaluated for antiviral activity against herpes simplex virus-1(KOS) in primary rabbit kidney cell cultures(PRK) (Concentration required to reduce virus-induced cytopathogenicity by 50%); conditions: Oryctolagus cuniculus
Vero [12] = experiment: Evaluation for antiviral activity against Sindbis virus in Vero cell cultures (Concentration required to reduce virus-induced cytopathogenicity by 50%); conditions: Chlorocebus sabaeus; in short: as §2
[13] = Evaluation in PRK cell cultures for cytotoxicity that is to cause microscopically detectable alteration of normal cell morphology; conditions: Oryctolagus cuniculus
Vero [14] = experiment: Evaluation for antiviral activity against forest virus in Vero cell cultures (Concentration required to reduce virus-induced cytopathogenicity by 50%); conditions: Chlorocebus sabaeus; in short: as §2
[15] = Evaluation for antiviral activity against herpes simplex virus-1(F) in primary rabbit kidney cell cultures(PRK) (Concentration required to reduce virus-induced cytopathogenicity by 50%); conditions: Oryctolagus cuniculus
Vero [16] = experiment: Evaluation for antiviral activity against parainfluenza-3 virus in Vero cell cultures (Concentration required to reduce virus-induced cytopathogenicity by 50%); conditions: Chlorocebus sabaeus; in short: as §2
[17] = Evaluation for antiviral activity against herpes simplex virus-1(TK-) (B2006) in primary rabbit kidney cell cultures(PRK) (Concentration required to reduce virus-induced cytopathogenicity by 50%); conditions: Oryctolagus cuniculus
MOLT-4F = experiment: Inhibitory effect on the proliferation of human T-lymphoblast cells (Molt-4F); conditions: read-out: ID50 (the source's name); in short: as §3
[18] = Evaluation for antiviral activity against vesicular stomatitis virus in primary rabbit kidney cell cultures(PRK) (Concentration required to reduce virus-induced cytopathogenicity by 50%); conditions: Oryctolagus cuniculus
[19] = Evaluation for antiviral activity against herpes simplex virus-2(196) in primary rabbit kidney cell cultures(PRK) (Concentration required to reduce virus-induced cytopathogenicity by 50%); conditions: Oryctolagus cuniculus
[20] = Evaluation for antiviral activity against herpes simplex virus-2(Lyons) in primary rabbit kidney cell cultures(PRK) (Concentration required to reduce virus-induced cytopathogenicity by 50%); conditions: Oryctolagus cuniculus
Vero [21] = experiment: Evaluation for antiviral activity against reo virus-1 in Vero cell cultures (Concentration required to reduce virus-induced cytopathogenicity by 50%); conditions: Chlorocebus sabaeus; in short: as §2
MDCK = experiment: Compound was evaluated in MDCK cell cultures for cytotoxicity that is to cause microscopically detectable alteration of normal cell morphology; conditions: Canis lupus familiaris
In short: (§4)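 Influenza A and B virus replication in MDCK cultures. Antiviral value is the concentration giving 50% reduction of virus-induced cytopathogenicity. Cytotoxicity is the concentration causing a microscopically detectable change in normal cell morphology.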

Influenza A virus = experiment: Concentration required to reduce influenza virus A (ishikawa) induced cytopathogenicity by 50%; in short: as §4
Influenza B virus = experiment: Concentration required to reduce influenza virus B (singapore) induced cytopathogenicity by 50%; in short: as §4

Row | Structure (SMILES) | MIC (HeLa [1]) | MCC (HeLa [3]) | MIC [4] | MIC (HeLa [5]) | MIC (Vero [6]) | MIC (HeLa [7]) | MCC (Vero [8]) | MIC [9] | MIC [10] | IC50 (L1210) | MIC [11] | MIC (Vero [12]) | MCC [13] | MIC (Vero [14]) | MIC [15] | MIC (Vero [16]) | MIC [17] | MIC [18] | MIC [20] | MIC (Vero [21]) | other results
1 | COc1ccc2[nH]c3c(c2c1)CCN1OCSC[C@@H](N)[C@H]31 | > 1 µg/mL | 4 µg/mL | > 4 µg/mL | > 1 µg/mL | > 1 µg/mL | > 1 µg/mL | > 2.5 µg/mL | > 4 µg/mL | > 4 µg/mL | 6.54 µg/mL (≈ 21.4 µM) | > 4 µg/mL | > 1 µg/mL | > 10 µg/mL | > 1 µg/mL | > 4 µg/mL | > 1 µg/mL | > 4 µg/mL | > 4 µg/mL | > 4 µg/mL | > 1 µg/mL | MIC (HeLa [2]): > 1.6 µg/mL; IC50 (MT4): 1.99 µg/mL (≈ 6.52 µM); IC50 (MOLT-4F): 0.94 µg/mL (≈ 3.08 µM); MIC [19]: > 4 µg/mL
2 | Cn1c2c(c3ccccc31)CCN1OCSC[C@@H](N)[C@H]21 | > 10 µg/mL | > 10 µg/mL |  | > 10 µg/mL | > 10 µg/mL | > 10 µg/mL | > 40 µg/mL | > 10 µg/mL |  |  | > 10 µg/mL | > 10 µg/mL | 40 µg/mL | > 10 µg/mL |  | > 10 µg/mL |  | > 10 µg/mL | > 10 µg/mL | > 10 µg/mL | 
3 | N[C@@H]1CSCON2CCc3c([nH]c4ccccc34)[C@@H]12 | > 10 µg/mL | > 10 µg/mL | > 10 µg/mL | > 10 µg/mL | > 10 µg/mL | > 10 µg/mL | 40 µg/mL | > 10 µg/mL | > 10 µg/mL | 17.4 µg/mL (≈ 63.2 µM) | > 10 µg/mL | > 10 µg/mL | 40 µg/mL | > 10 µg/mL | > 10 µg/mL | > 10 µg/mL | > 10 µg/mL | > 10 µg/mL | > 10 µg/mL | > 10 µg/mL | MCC (MDCK): 15 µg/mL; MIC (HeLa [2]): > 8 µg/mL; MIC (Influenza A virus): > 8 µg/mL; MIC (Influenza B virus): > 8 µg/mL; IC50 (MT4): 4.5 µg/mL (≈ 16.3 µM); IC50 (MOLT-4F): 5.14 µg/mL (≈ 18.7 µM); MIC [19]: > 10 µg/mL
4 | Cn1c2c(c3ccccc31)CCN1OCSC[C@@H](N)[C@@H]21 | 7 µg/mL (≈ 24.2 µM) | > 10 µg/mL | 0.7 µg/mL (≈ 2.42 µM) | 7 µg/mL (≈ 24.2 µM) | 0.7 µg/mL (≈ 2.42 µM) | 2 µg/mL (≈ 6.91 µM) | > 20 µg/mL | 1.5 µg/mL (≈ 5.18 µM) | 0.7 µg/mL (≈ 2.42 µM) | 0.56 µg/mL (≈ 1.94 µM) | 3 µg/mL (≈ 10.4 µM) | 2 µg/mL (≈ 6.91 µM) | > 40 µg/mL | 2 µg/mL (≈ 6.91 µM) | 2 µg/mL (≈ 6.91 µM) | 0.7 µg/mL (≈ 2.42 µM) | 7 µg/mL (≈ 24.2 µM) | 7 µg/mL (≈ 24.2 µM) | 0.7 µg/mL (≈ 2.42 µM) | 1 µg/mL (≈ 3.46 µM) | IC50 (MT4): 0.69 µg/mL (≈ 2.38 µM); IC50 (MOLT-4F): 0.37 µg/mL (≈ 1.28 µM); MIC [19]: 1 µg/mL (≈ 3.46 µM)
5 | COc1ccc2[nH]c3c(c2c1)CCN1OCSC[C@@H](N)[C@@H]31 | 0.02 µg/mL (≈ 0.0655 µM) | 0.4 µg/mL | 0.02 µg/mL (≈ 0.0655 µM) | 0.02 µg/mL (≈ 0.0655 µM) | 0.07 µg/mL (≈ 0.229 µM) | 0.02 µg/mL (≈ 0.0655 µM) | > 1 µg/mL | 0.02 µg/mL (≈ 0.0655 µM) | 0.02 µg/mL (≈ 0.0655 µM) | 0.005 µg/mL (≈ 0.0164 µM) | 0.045 µg/mL (≈ 0.147 µM) | 0.02 µg/mL (≈ 0.0655 µM) | > 1 µg/mL | 0.07 µg/mL (≈ 0.229 µM) | 0.07 µg/mL (≈ 0.229 µM) |  | 0.04 µg/mL (≈ 0.131 µM) | 0.02 µg/mL (≈ 0.0655 µM) | 0.04 µg/mL (≈ 0.131 µM) | 0.07 µg/mL (≈ 0.229 µM) | MCC (MDCK): 0.8 µg/mL; MIC (HeLa [2]): 0.15 µg/mL (≈ 0.491 µM); MIC (Influenza A virus): > 0.32 µg/mL; MIC (Influenza B virus): > 0.32 µg/mL; IC50 (MT4): 0.005 µg/mL (≈ 0.0164 µM); IC50 (MOLT-4F): 0.0062 µg/mL (≈ 0.0203 µM); MIC [19]: 0.02 µg/mL (≈ 0.0655 µM)
6 | N[C@H]1CSCON2CCc3c([nH]c4ccccc34)[C@@H]12 | > 10 µg/mL | 40 µg/mL | 2 µg/mL (≈ 7.26 µM) | 7 µg/mL (≈ 25.4 µM) | 7 µg/mL (≈ 25.4 µM) | > 10 µg/mL | 40 µg/mL | 2 µg/mL (≈ 7.26 µM) | 2 µg/mL (≈ 7.26 µM) | 1.24 µg/mL (≈ 4.5 µM) | 2 µg/mL (≈ 7.26 µM) | 20 µg/mL (≈ 72.6 µM) | > 10 µg/mL | 10 µg/mL (≈ 36.3 µM) | 2 µg/mL (≈ 7.26 µM) | 7 µg/mL (≈ 25.4 µM) | 7 µg/mL (≈ 25.4 µM) | 2 µg/mL (≈ 7.26 µM) | 2 µg/mL (≈ 7.26 µM) | 20 µg/mL (≈ 72.6 µM) | MCC (MDCK): 40 µg/mL; MIC (HeLa [2]): 3 µg/mL (≈ 10.9 µM); MIC (Influenza A virus): 3 µg/mL (≈ 10.9 µM); MIC (Influenza B virus): 3 µg/mL (≈ 10.9 µM); IC50 (MOLT-4F): 1.54 µg/mL (≈ 5.59 µM); MIC [19]: 2 µg/mL (≈ 7.26 µM)
